The values that follow come from ChEMBL document CHEMBL1777792, “Synthesis and evaluation of indole-based new scaffolds for antimicrobial activities--identification of promising candidates” (Bioorg Med Chem Lett, 2011).

Test [1] deals with Candida albicans. Kind of test: Antifungal activity against Candida albicans in yeast extract-peptone-glucose medium at 250 ug/ml after 48 hrs by disc diffusion assay. The class given is functional. Conditions: read-out: DIZ. In a few lines: (§1)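 C. albicans cells at a set number were spread on YEPD agar, either plain or containing the cell-wall disruptant named in the line (SDS, Congo red or calcofluor white). Compound solution, or the reference solvent as control, was spotted onto 0.5 cm discs placed on the lawn. Plates were incubated at 30 °C and the inhibition zone diameter was measured.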

For test [2], the system named is Candida albicans. Kind of test: Antifungal activity against Candida albicans in yeast extract-peptone-glucose medium at 250 ug/ml after 48 hrs by disc diffusion assay in presence of 0.01% of sodium dodecylsulphate. The settings on record: read-out: DIZ. The class given is functional. An outline of the steps:
as §1

Test [3] has as its system Candida albicans. The experiment in a line: Antifungal activity against Candida albicans in yeast extract-peptone-glucose medium at 250 ug/ml after 48 hrs by disc diffusion assay in presence of 150 ug/ml of congo red. The class given is functional. In a few lines:
as §1

Test [4] has as its system Candida albicans. The experiment in a line: Antifungal activity against Candida albicans in yeast extract-peptone-glucose medium at 250 ug/ml after 48 hrs by disc diffusion assay in presence of 100 ug/ml of calcofluor white. In kind it is functional. An outline of the steps: as §1
The subject of test [5] is Candida albicans. Kind of test: Antifungal activity against Candida albicans in yeast extract-peptone-glucose medium at 250 ug/ml after 48 hrs by disc diffusion assay in presence of rhodamine 6G.
The subject of test [6] is Escherichia coli. Kind of test: Antibacterial activity against Escherichia coli harboring ampicillin-resistance gene encoding plasmid at 333 ug/ml after 24 hrs by disc diffusion assay. In kind it is functional. The settings on record: read-out: DIZ. An outline of the steps:
(§2)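 Disc diffusion used an E. coli strain carrying a plasmid that encodes an ampicillin-resistance gene. Inhibition zone diameters were recorded and compared against the corresponding solvent controls.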

The subject of test [7] is Candida albicans. Kind of test: Antifungal activity against Candida albicans in yeast extract-peptone-glucose medium at 375 ug/ml after 48 hrs by disc diffusion assay in presence of rhodamine 6G.
Test [8] has as its system Candida albicans. Kind of test: Antifungal activity against Candida albicans in yeast extract-peptone-glucose medium at 375 ug/ml after 48 hrs by disc diffusion assay. The settings on record: read-out: DIZ. In kind it is functional. In a few lines: as §1
For test [9], the system named is Escherichia coli. The experiment in a line: Antibacterial activity against Escherichia coli harboring ampicillin-resistance gene encoding plasmid at 500 ug/ml after 24 hrs by disc diffusion assay. The class given is functional. Conditions: read-out: DIZ. An outline of the steps:
as §2

The subject of test [10] is Candida albicans. The experiment in a line: Antifungal activity against Candida albicans in yeast extract-peptone-glucose medium at 375 ug/ml after 48 hrs by disc diffusion assay in presence of 150 ug/ml of congo red. The class given is functional. In a few lines:
as §1

Test [11] has as its system Candida albicans. Kind of test: Antifungal activity against Candida albicans in yeast extract-peptone-glucose medium at 375 ug/ml after 48 hrs by disc diffusion assay in presence of 0.01% of sodium dodecylsulphate. In kind it is functional. The settings on record: read-out: DIZ. An outline of the steps: as §1
Test [12] relates to Candida albicans. Kind of test: Antifungal activity against Candida albicans in yeast extract-peptone-glucose medium at 375 ug/ml after 48 hrs by disc diffusion assay in presence of 100 ug/ml of calcofluor white. The class given is functional. In a few lines:
as §1

The test system of test [13] is Candida albicans. Kind of test: Antifungal activity against Candida albicans in yeast extract-peptone-glucose medium at 500 ug/ml after 48 hrs by disc diffusion assay in presence of 150 ug/ml of congo red. The class given is functional. An outline of the steps:
(§3)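 Disc diffusion on YEPD agar containing a cell-wall-disrupting agent (SDS, Congo red or calcofluor white) and spread with a set number of C. albicans cells. Compound and reference solvent spotted on 0.5 cm discs. Incubated at 30 °C, then inhibition zone diameter measured against solvent.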

Test [14] has as its system Candida albicans. Kind of test: Antifungal activity against Candida albicans in yeast extract-peptone-glucose medium at 500 ug/ml after 48 hrs by disc diffusion assay. The class given is functional. The settings on record: read-out: DIZ. In a few lines:
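Solid-phase assay on YEPD agar spread with a set number of C. albicans cells. Compound solution and reference solvent spotted onto 0.5 cm discs. Plates incubated at 30 °C, and inhibition zone diameter measured against solvent control.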

Test [15] relates to Candida albicans. The experiment in a line: Antifungal activity against Candida albicans in yeast extract-peptone-glucose medium at 500 ug/ml after 48 hrs by disc diffusion assay in presence of rhodamine 6G.
The test system of test [16] is Candida albicans. Kind of test: Antifungal activity against Candida albicans in yeast extract-peptone-glucose medium at 500 ug/ml after 48 hrs by disc diffusion assay in presence of 100 ug/ml of calcofluor white. The class given is functional. An outline of the steps:
as §3

Test [17] concerns Candida albicans. The experiment in a line: Antifungal activity against Candida albicans in yeast extract-peptone-glucose medium at 500 ug/ml after 48 hrs by disc diffusion assay in presence of 0.01% of sodium dodecylsulphate. The class given is functional. Conditions: read-out: DIZ. In a few lines: as §3
The subject of test [18] is Candida albicans. The experiment in a line: Antifungal activity against Candida albicans in yeast extract-peptone-glucose medium at 300 ug/ml after 48 hrs by disc diffusion assay in presence of […]. In kind it is functional. An outline of the steps:
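This is a C. albicans disc diffusion on YEPD agar containing rhodamine 6G, a substrate of the Cdr1p/Cdr2p ATP-dependent efflux pumps, to test for enhanced R6G toxicity. A set number of cells was spread, and 0.5 cm discs were spotted with compound solution or reference solvent. Plates were incubated at 30 °C and the zone diameter was measured.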

Test [19] relates to Escherichia coli. Kind of test: Antibacterial activity against Escherichia coli harboring ampicillin-resistance gene encoding plasmid at 300 ug/ml after 24 hrs by disc diffusion assay. In kind it is functional. Conditions: read-out: DIZ. An outline of the steps: as §2
Test [20] concerns Candida albicans. The experiment in a line: Antifungal activity against Candida albicans in yeast extract-peptone-glucose medium at 300 ug/ml after 48 hrs by disc diffusion assay in presence of 0.01% of sodium dodecylsulphate. The class given is functional. The settings on record: read-out: DIZ. In a few lines:
as §1

The test system of test [21] is Candida albicans. Kind of test: Antifungal activity against Candida albicans in yeast extract-peptone-glucose medium at 300 ug/ml after 48 hrs by disc diffusion assay in presence of 150 ug/ml of congo red. The class given is functional. In a few lines:
as §1

In test [22] the test system is Escherichia coli. Kind of test: Antibacterial activity against Escherichia coli harboring ampicillin-resistance gene encoding plasmid at 250 ug/ml after 24 hrs by disc diffusion assay. In kind it is functional. Conditions: read-out: DIZ. In a few lines:
as §2

Test [23] has as its system Candida albicans. Kind of test: Antifungal activity against Candida albicans in yeast extract-peptone-glucose medium at 300 ug/ml after 48 hrs by disc diffusion assay. The class given is functional. Conditions: read-out: DIZ. In a few lines:
as §1

In the case of `O=C(C(=O)N1CCOCC1)c1cn(CCCCn2cc(C(=O)C(=O)N3CCOCC3)c3ccccc32)c2ccccc12`, the zone of inhibition at 250 µg/mL in test [1] amounted to 6 mm; in [2], 7 mm. The entries for the “diameter of the inhibition zone (DIZ)” value in test [3], in [4] and in [5] were 5 mm, 7.5 mm and 7.5 mm, respectively. Also, in test [6], the zone of inhibition at 333 µg/mL is 10 mm.

For the compound `O=C(C(=O)N1CCCC1)c1cn(CCCCCn2cc(C(=O)C(=O)N3CCCC3)c3ccccc32)c2ccccc12`, the “diameter of the inhibition zone (DIZ)” value in test [7] is reported as 6.5 mm; in test [10], 8 mm; in test [12], 5.5 mm. Further, the values for the zone of inhibition at 375 µg/mL in [8] and in test [11] were 5.5 mm and 6 mm, respectively. Moreover, the zone of inhibition at 500 µg/mL in [9] was 8 mm.

Regarding `O=C(C(=O)N1CCCCC1)c1cn(CCCn2cc(C(=O)C(=O)N3CCCCC3)c3cc(Br)ccc32)c2ccc(Br)cc12`, the “diameter of the inhibition zone (DIZ)” value is reported as 9.5 mm in test [13], 7.5 mm in test [15] and 6.5 mm in test [16]. The zone of inhibition at 500 µg/mL in test [14] came to 6 mm; in test [9], 9 mm; in [17] it was 8 mm.

Regarding `O=C(C(=O)N1CCCCC1)c1cn(Cc2ccc(Cn3cc(C(=O)C(=O)N4CCCCC4)c4ccccc43)cc2)c2ccccc12`, the “diameter of the inhibition zone (DIZ)” value in [18] came out at 6 mm; in test [21] it was 7.5 mm. For the same compound, the zone of inhibition at 300 µg/mL in test [19] was determined as 9 mm; in test [20], 7.5 mm.

On to `O=C(C(=O)N1CCOCC1)c1cn(Cc2ccc(Cn3cc(C(=O)C(=O)N4CCOCC4)c4ccccc43)cc2)c2ccccc12`, for which the zone of inhibition at 250 µg/mL came out at 10.5 mm in test [22], 6.5 mm in test [1] and 6.5 mm in test [2]. Besides, the “diameter of the inhibition zone (DIZ)” value in test [3], in test [4] and in [5] was 6 mm throughout.

Take `OC(Cn1cncn1)(Cn1cncn1)c1ccc(F)cc1F` [FLUCONAZOLE]: the zone of inhibition at 300 µg/mL in test [23] turned out to be 15 mm.

Turning to `Clc1ccc(COC(Cn2ccnc2)c2ccc(Cl)cc2Cl)c(Cl)c1` (stereo not given) [MICONAZOLE], in test [23], the zone of inhibition at 300 µg/mL turned out to be 12 mm.
